Experiments:
Polycomb protein EED [1] = biological target: T1, Polycomb protein EED (Homo sapiens, UniProt O75530); test: Inhibition of pyrrolidine inhibitor-based oregon-green probe binding to GST-tagged EED (unknown origin) after 1 hr by assay explorer integrated LanthaScreen TR-FRET assay
In short: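 On the integrated platform, HPLC fractions were quantified by charged aerosol detection (calibrated with ketoprofen) and dissolved in DMSO to 10 mM stocks. An 11-point, 3-fold serial dilution followed. 50 nL of each dilution was pin-transferred into 10 µL assay buffer (0.5% DMSO final) and incubated 1 h at 25 °C. TR-FRET was read on EnVision, and activity was obtained by curve fitting.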

Polycomb protein EED [2] = biological target: T1, Polycomb protein EED; test: Inhibition of pyrrolidine inhibitor-based oregon-green probe binding to GST-tagged EED (unknown origin) after 1 hr by LanthaScreen TR-FRET assay
In short: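 Compounds were made, purified and tested conventionally as separate steps, under the same assay conditions as the integrated run. Compound in DMSO was added to assay buffer (0.5% DMSO final) and incubated 1 h at 25 °C. The TR-FRET signal was read on a plate reader, and activity was derived by curve fitting.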

T1 sequence (O75530 whole entry): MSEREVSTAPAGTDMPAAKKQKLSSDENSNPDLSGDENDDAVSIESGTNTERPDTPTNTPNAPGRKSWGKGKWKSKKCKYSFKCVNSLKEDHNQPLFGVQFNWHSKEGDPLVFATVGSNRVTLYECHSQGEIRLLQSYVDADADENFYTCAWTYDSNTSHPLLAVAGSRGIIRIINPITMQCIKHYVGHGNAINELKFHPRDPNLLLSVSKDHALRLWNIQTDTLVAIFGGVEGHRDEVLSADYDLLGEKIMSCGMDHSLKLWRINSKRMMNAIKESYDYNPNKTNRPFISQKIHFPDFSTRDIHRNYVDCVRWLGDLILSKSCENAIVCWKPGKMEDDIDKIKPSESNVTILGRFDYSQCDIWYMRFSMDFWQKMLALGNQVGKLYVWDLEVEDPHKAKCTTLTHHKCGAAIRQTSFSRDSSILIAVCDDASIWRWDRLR

SMILES | IC50 (Polycomb protein EED [1]) [nM] | IC50 (Polycomb protein EED [2]) [nM]
CC(=O)NC1CCN(c2ccc([C@H]3CN(Cc4c(C)cccc4F)C[C@@H]3N(C)C)cc2)CC1 | 40 | 160
Cc1cccc(F)c1CN1C[C@H](c2ccc(N3CCn4ccnc4C3)cc2)[C@@H](N(C)C)C1 | 70 | 100
Cc1cc([C@H]2CN(Cc3c(C)cccc3F)C[C@@H]2N(C)C)ccc1C(=O)Nc1cccnc1 | 80 | 100
Cc1ccc(N2CCN(c3ccc([C@H]4CN(Cc5c(C)cccc5F)C[C@@H]4N(C)C)cc3)CC2)cc1 | 150 | 220
Cc1cccc(F)c1CN1C[C@H](c2ccc(N3CCN(c4ccccc4)CC3)cc2)[C@@H](N(C)C)C1 | 50 | 90
Cc1cccc(F)c1CN1C[C@H](c2ccc(N3CCC(N(C)C)CC3)cc2)[C@@H](N(C)C)C1 | 40 | 100
Cc1cccc(F)c1CN1C[C@H](c2ccc(N3CCN(c4ccccc4S(C)(=O)=O)CC3)cc2)[C@@H](N(C)C)C1 | 70 | 190
Cc1cc([C@H]2CN(Cc3c(C)cccc3F)C[C@@H]2N(C)C)ccc1C(=O)NCc1ccncc1 | 70 | 110
Cc1cccc(F)c1CN1C[C@H](c2ccc(N3CCN(c4ccncc4)CC3)cc2)[C@@H](N(C)C)C1 | 10 | 10
Cc1cc([C@H]2CN(Cc3c(C)cccc3F)C[C@@H]2N(C)C)ccc1C(=O)NCc1ccccn1 | 70 | 80
Cc1cc([C@H]2CN(Cc3c(C)cccc3F)C[C@@H]2N(C)C)ccc1C(=O)N(C)C | 110 | 180
Cc1cc([C@H]2CN(Cc3c(C)cccc3F)C[C@@H]2N(C)C)ccc1C(=O)N1CCN(CCO)CC1 | 270 | 380
Cc1ccc(S(=O)(=O)N2CCN(c3ccc([C@H]4CN(Cc5c(C)cccc5F)C[C@@H]4N(C)C)cc3)CC2)cc1 | 50 | 80
Cc1cccc(F)c1CN1C[C@H](c2ccc(N3CCN(S(=O)(=O)c4cccc(F)c4)CC3)cc2)[C@@H](N(C)C)C1 | 40 | 50
CC(=O)N[C@H]1CCN(c2ccc([C@H]3CN(Cc4c(C)cccc4F)C[C@@H]3N(C)C)cc2)C1 | 90 | 240
CC(=O)N[C@@H]1CCN(c2ccc([C@H]3CN(Cc4c(C)cccc4F)C[C@@H]3N(C)C)cc2)C1 | 160 | 
CCN(CC)C(=O)c1ccc([C@H]2CN(Cc3c(C)cccc3F)C[C@@H]2N(C)C)cc1C | 100 | 250
Cc1cccc(F)c1CN1C[C@H](c2ccc(N3CCC(N4CCOCC4)CC3)cc2)[C@@H](N(C)C)C1 | 40 | 60
Cc1cccc(F)c1CN1C[C@H](c2ccc(N3CCC(C#N)CC3)cc2)[C@@H](N(C)C)C1 | 70 | 140
Cc1cccc(F)c1CN1C[C@H](c2ccc(N3CCC(C)CC3)cc2)[C@@H](N(C)C)C1 | 40 | 140
Cc1cccc(F)c1CN1C[C@H](c2ccc(N(C)C3CCN(C)CC3)cc2)[C@@H](N(C)C)C1 | 90 | 350
Cc1cc([C@H]2CN(Cc3c(C)cccc3F)C[C@@H]2N(C)C)ccc1C(=O)NCCN(C)C | 80 | 150
Cc1cccc(F)c1CN1C[C@H](c2ccc(N3CCN(c4nccs4)CC3)cc2)[C@@H](N(C)C)C1 | 30 | 40
Cc1cc([C@H]2CN(Cc3c(C)cccc3F)C[C@@H]2N(C)C)ccc1C(=O)N1CCN(C)CC1 | 260 | 480

From ChEMBL document CHEMBL3992570, “Integrated Platform for Expedited Synthesis-Purification-Testing of Small Molecule Libraries” (ACS Med Chem Lett, 2017)
